Several values for one entry are separate records, joined by “and”; a condition that tells them apart may be missing. Identical values can stand only once.

The first experiment deals with MIA PaCa-2. Briefly: Concentration required to inhibit the colony formation of pancreatic human (PACA) cell lines by 50%. The class given is functional, cell-based.
Conditions: not given
The essentials:
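PaCa2 single-cell suspensions plated at 400 cells per 60-mm dish. Drug exposure began 24 h after plating. Colonies formed over 7-12 days, then were MeOH-fixed, Giemsa-stained, counted and compared with untreated control. Triplicate assays. Drugs in DMSO, final ≤0.1%.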
For the compound `CCCC(=O)OCOC(=O)/C=C(C)/C=C/C=C(C)/C=C/C1=C(C)CCCC1(C)C`, half-maximal inhibition (IC50) was put at 4 µM. In other words, the single-digit micromolar range.

Take `CCCC(=O)OCOC(=O)C(C)(C)C` [AN-9]: the IC50 (usually the concentration needed to halve the response being measured) came out at 30 µM.

Compound `CCCC(=O)O` [BUTYRIC ACID] showed a half-inhibitory concentration (IC50) of 250 µM.

`CC1=C(/C=C/C(C)=C/C=C/C(C)=C/C(=O)O)C(C)(C)CCC1` [TRETINOIN] gave a half-maximal inhibitory concentration (IC50) of 9.5 µM.

A further experiment deals with HL-60. Kind of experiment: In vitro for the differentiation induction activity determined in the human myeloid leukemic cell line HL-60. The class given is functional. As to conditions: read-out: ED50 (the source's name). In outline: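 HL-60 treated 4 days. NBT reduction measured with 0.1% NBT plus 0.4 μM PMA for 30 min at 37 °C, scoring ≥200 cells, with the untreated background subtracted. ED50 is the concentration giving half-maximal NBT reduction, obtained by linear regression and averaged over three independent experiments.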
Regarding `CCCC(=O)OCOC(=O)/C=C(C)/C=C/C=C(C)/C=C/C1=C(C)CCCC1(C)C`, the EC50 worked out at 0.031 µM.

As to `CCCC(=O)O` [BUTYRIC ACID], the EC50 was 285 µM.

With `CC1=C(/C=C/C(C)=C/C=C/C(C)=C/C(=O)O)C(C)(C)CCC1` [TRETINOIN], the EC50 turned out to be 1.25 µM.

The subject of another experiment is 3LLD122. Briefly: Concentration required to inhibit the colony formation of lung carcinoma (3LLD122) cell lines by 50%. As to conditions: Mus musculus. The format is functional, cell-based. The essentials: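 Murine 3LLD122 (highly metastatic 3LL subclone) grown in RPMI with 10% FCS and 2 mM glutamine at 37 °C, 5% CO2. Compounds added to the upper layer of a semisolid agar bilayer. Aggregates of >20 cells scored as colonies after 7 days by inverted microscope. Drugs in DMSO at 1:1000 dilution (final DMSO ≤0.1%).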
As for `CCCC(=O)OCOC(=O)/C=C(C)/C=C/C=C(C)/C=C/C1=C(C)CCCC1(C)C`, the half-maximal inhibitory concentration (IC50) stood at 4.5 µM. In other words, the single-digit micromolar range.

`CCCC(=O)OCOC(=O)C(C)(C)C` [AN-9] registered an IC50 of 35 µM.

The compound `CCCC(=O)O` [BUTYRIC ACID] had a concentration for half-maximal inhibition (IC50) greater than 1000 µM.

Consider `CC1=C(/C=C/C(C)=C/C=C/C(C)=C/C(=O)O)C(C)(C)CCC1` [TRETINOIN], for which inhibition was half-maximal at 33 µM (IC50).

For the next experiment, the system named is HL-60. Briefly: Differentiation activity was determined by evaluation of NBT reduction activity of HL-60 cells, % of NBT positive cells determined. The class given is functional, Homo sapiens.
Conditions: not given
In outline: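 HL-60 grown 2 days with or without compound at 0.25 μM. Cultures then given 0.1% NBT, stimulated with 0.4 μM PMA and incubated 30 min at 37 °C. At least 200 cells scored microscopically. % NBT-positive cells taken as stained/total, minus the untreated-culture value. Three independent experiments.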
`CC1=C(/C=C/C(C)=C/C=C/C(C)=C/C(=O)OCOC(=O)C(C)C)C(C)(C)CCC1`: the NBT positive cells was 48% and 54% and 49%.

In the case of `CC1=C(/C=C/C(C)=C/C=C/C(C)=C/C(=O)OCOC(=O)C(C)(C)C)C(C)(C)CCC1`, the NBT positive cells is 13% and 21% and 17%.

As to `CCC(=O)OCOC(=O)/C=C(C)/C=C/C=C(C)/C=C/C1=C(C)CCCC1(C)C`, the NBT positive cells is 60% and 56% and 57%.

Take `CCCC(=O)OCOC(=O)/C=C(C)/C=C/C=C(C)/C=C/C1=C(C)CCCC1(C)C`: the NBT positive cells is 72% and 74% and 78%.

`CC1=C(/C=C/C(C)=C/C=C/C(C)=C/C(=O)O)C(C)(C)CCC1` [TRETINOIN]: the NBT positive cells was 21% and 30% and 22%.

Values taken from ChEMBL document CHEMBL1133463, “Novel mutual prodrug of retinoic and butyric acids with enhanced anticancer activity” (J Med Chem, 2000).
